Granule exo inh: lytic granule exocytosis inhibition; 0.66% of 360,000 active; AID 651702; inhibition, % at 10 µM; TALL-104 LAMP-1 surface exposure, flow cytometry; cells stimulated with thapsigargin and PMA;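 active = inhibition above about 55%, limit read from the data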
ABHD5-PLIN5 inh: ABHD5-PLIN5 protein interaction inhibition. Q00G26+Q8WTS1. Split G. princeps luciferase complementation, luminescence, 4 h. inhibition, % at 4 µM. 0.78% of 360,000 active. AID 602281;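 active = inhibition above the mean inhibition across every tested compound plus 3 SD, cut at about 22% in these data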
Target sequence (Q00G26 whole entry, looked up): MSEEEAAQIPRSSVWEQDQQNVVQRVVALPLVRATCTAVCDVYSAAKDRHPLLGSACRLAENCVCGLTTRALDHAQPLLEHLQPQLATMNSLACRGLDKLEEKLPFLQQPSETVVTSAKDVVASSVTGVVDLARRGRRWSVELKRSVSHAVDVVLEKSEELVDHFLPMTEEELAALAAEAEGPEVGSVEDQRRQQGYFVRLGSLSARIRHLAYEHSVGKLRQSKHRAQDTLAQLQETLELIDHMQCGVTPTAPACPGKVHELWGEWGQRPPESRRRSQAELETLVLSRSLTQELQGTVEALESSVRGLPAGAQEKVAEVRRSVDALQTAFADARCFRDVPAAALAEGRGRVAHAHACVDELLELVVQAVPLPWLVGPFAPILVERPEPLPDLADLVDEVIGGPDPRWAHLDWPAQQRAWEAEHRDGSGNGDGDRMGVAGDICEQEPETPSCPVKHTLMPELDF
Target sequence (Q8WTS1 whole entry, looked up): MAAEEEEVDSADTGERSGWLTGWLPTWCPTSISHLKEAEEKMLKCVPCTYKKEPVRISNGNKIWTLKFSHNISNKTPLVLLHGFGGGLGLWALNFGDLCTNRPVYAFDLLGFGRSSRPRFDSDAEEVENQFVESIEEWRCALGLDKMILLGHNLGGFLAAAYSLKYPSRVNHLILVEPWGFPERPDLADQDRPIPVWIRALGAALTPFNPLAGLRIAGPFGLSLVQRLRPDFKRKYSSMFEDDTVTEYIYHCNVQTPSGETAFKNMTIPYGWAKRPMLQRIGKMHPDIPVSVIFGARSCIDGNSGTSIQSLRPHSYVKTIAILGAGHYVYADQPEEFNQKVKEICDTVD
UPR CHOP act: activators of apoptotic arm of unfolded protein response (CHOP); 0.34% of 330,000 active; activation, % at 10 µM; CHO-CHOP luciferase reporter, UPR activation, luminescence; percent of tunicamycin response over DMSO baseline;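 active = at 10 µM dose, activation of 40% or more, normalized to positive control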
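Assay system: CHO-CHOP cells, stable luciferase reporter of PERK-eIF2a-CHOP signalling / Buffer or medium: F12 plus 10% serum / Compound dosing: one dose, 10 µM in 0.5% DMSO / Times: 6 h compound treatment, 37 °C / Technique: luciferase luminescence / Read-out: % reporter activation, DMSO baseline versus tunicamycin full activation / Benchmarks: tunicamycin and DMSO controls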
UPR XBP1 act: activators of adaptive arm of unfolded protein response (XBP1); 0.33% of 330,000 active; activation, % at 20 µM; CHO-XBP1 luciferase reporter, IRE1-XBP1 UPR activation, luminescence; percent of tunicamycin response, DMSO as zero; AID 463104;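 active = versus positive control, 20 µM dose yields 30% or more activation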
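Test system: CHO-XBP1 luciferase reporter cells | Buffer or medium: Serum-containing F12 medium, 10% FBS | Schedule: 6 h compound exposure at 37 °C, 5% CO2 | Detection: Steady-Glo luciferase glow luminescence, 10 min after reagent addition | Read-out basis: Activation, % of tunicamycin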
Mdm2 MdmX PPI: human Mdm2/MdmX binding inhibition; SaOS-2 split-luciferase Mdm2/MdmX complementation, luminescence; inhibition, % at 8 µM; 3% of 330,000 active;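 active = inhibition of at least 50% at 8 µM in the primary screen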
Mdm2 MdmX conf: confirmation of human Mdm2/MdmX interaction inhibitors; shares compounds with Mdm2 MdmX PPI; Mdm2-MdmX binding, luminescent assay; inhibition, % at 8 µM; 55% of 10,000 active; AID 489028; in the data active = inhibition above about 40%
Full FLuc ctr: inhibits full-length luciferase, flagging false Mdm2/MdmX hits | shares compounds with Mdm2 MdmX PPI | SaOS-2 full-length luciferase counterscreen, luminescence | inhibition, % at 8 µM | 77% of 6,200 active | AID 504607;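 active = mean inhibition at 8 µM reaching about 37%, which flags the compound as non-specific, limit read from the data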;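 also: p53-null SaOS-2 cells with luciferase driven by a doxycycline-inducible promoter; compound on cells about two nights before reading with doxycycline added after day one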
Large screens that a line does not name were inactive (follow-up assays come after a bar, where shown); ! = not active in a repeat. The list is not random: actives were taken first. Their share in the collection is about 4%.

Cc1c(Cl)cccc1N=C1SCCN1C(=O)CN1C(=O)NC2(CCCC2)C1=O	Mdm2 MdmX PPI 78 | Mdm2 MdmX conf 45 | Full FLuc ctr 69
CCOC(=O)C1=C(COCCN)NC(C)=C(C(=O)OC)C1c1ccccc1Cl (stereo not given)	Mdm2 MdmX PPI 62! | Mdm2 MdmX conf inactive
Cc1c(-c2ccccc2)oc2c(C(=O)N3CCN(c4ccc([N+](=O)[O-])cc4)CC3)cccc2c1=O	Granule exo inh 90, Mdm2 MdmX PPI 67 | Mdm2 MdmX conf 77 | Full FLuc ctr 51
COC(=O)C1=C(C)N(Cc2ccccc2)C(=NCc2ccccc2)N[C@H]1c1ccccc1	Mdm2 MdmX PPI 91 | Mdm2 MdmX conf inactive
Cc1ccc(NC(=S)N=Nc2c(O)[nH]c3ccccc23)cc1	Mdm2 MdmX PPI 64.8 | Mdm2 MdmX conf 51.5 | Full FLuc ctr 66.8
COc1ccc(CN2C(=O)/C(=C/c3ccncc3)SC2=S)cc1	Mdm2 MdmX PPI 75 | Mdm2 MdmX conf 76 | Full FLuc ctr 39
COc1cc(C2c3cc4c(cc3C(OC3OC5COC(c6cccs6)OC5C(O)C3O)C3COC(=O)C23)OCO4)cc(OC)c1O (stereo not given)	Mdm2 MdmX PPI 93.6 | Mdm2 MdmX conf 88.2 | Full FLuc ctr inactive
Cc1cc(SCc2ccc(Cl)cc2Cl)nc(=O)[nH]1	Mdm2 MdmX PPI 53 | Mdm2 MdmX conf inactive
O=C(c1cc2ccccc2o1)N(C1CC1)C1(C(=O)Nc2ccccc2)CCCC1	none
CC1(C)Cc2c(c(-c3ccco3)nc3sc4c(NCCN5CCOCC5)ncnc4c23)CO1	Mdm2 MdmX PPI 50.9 | Mdm2 MdmX conf inactive
CN(C)S(=O)(=O)c1cccc(NC(=S)N/N=C/c2cc(Br)ccc2O)c1	Mdm2 MdmX PPI 69.9 | Mdm2 MdmX conf 78.5 | Full FLuc ctr 37.2
CCOC(=O)c1ccc(N=C2S/C(=C\c3cc(C)n(-c4cccnc4)c3C)C(=O)N2C)cc1	Mdm2 MdmX PPI 66 | Mdm2 MdmX conf inactive
CCOC(=O)[C@H]1[C@H]2COc3ccc(Cl)cc3[C@@H]2N2C(=O)CN(Cc3ccc(C)cc3)C(=O)[C@@]12C	none
O=C(Nc1ccc2c(c1)OCO2)c1ccccn1	none
CC[C@H]1CC2CN3CCc4c([nH]c5c([C@H]6C[C@H]7[C@H](CC)CN(C)[C@@H](Cc8c6[nH]c6ccccc86)[C@H]7C(=O)OC)c(OC)ccc45)C(C(=O)OC)(C2)C13	Mdm2 MdmX PPI 93 (no result: Granule exo inh, ABHD5-PLIN5 inh) | Mdm2 MdmX conf 83 | Full FLuc ctr 37
COc1cccc(-c2nc3c(c(SCC(=O)N4CCOCC4)n2)Cc2c(CO)cnc(C)c2O3)c1	Mdm2 MdmX PPI 64.6 | Mdm2 MdmX conf inactive | Full FLuc ctr 70.7
CNC(=O)Nc1cc(C(F)(F)F)cc(C(F)(F)F)c1	none
COc1ccc(/C=C/C(=O)OCC(=O)Nc2cc3oc4ccccc4c3cc2OC)cc1	UPR CHOP act 115, UPR XBP1 act 163, Mdm2 MdmX PPI 82 (no result: Granule exo inh, ABHD5-PLIN5 inh) | Mdm2 MdmX conf inactive
O=C(NC1CCCCC1)c1cc([N+](=O)[O-])ccc1N1CCCCC1	none
Cc1cc(C)cc(N(CC(=O)Nc2cccc(C)c2C)S(=O)(=O)c2c(C)[nH]c(=O)[nH]c2=O)c1	none
COc1cc(Cl)c(C)cc1NCC(=O)Nc1cccc(S(=O)(=O)N2CCCC2)c1	Mdm2 MdmX PPI 51.4 | Mdm2 MdmX conf inactive
Cc1ccc(-c2nnc(CSc3nnc(COc4cccc5ccccc45)n3-c3ccccc3)o2)cc1	Mdm2 MdmX PPI 63 | Mdm2 MdmX conf inactive
Cc1ccc(O)c(C(=O)/C=C/c2ccc3c(c2)OCCO3)c1	Mdm2 MdmX PPI 52 | Mdm2 MdmX conf inactive
CCOC(=O)c1cc(C)sc1NC(=O)CCC(=O)O	none
O=[N+]([O-])c1cc([N+](=O)[O-])c2cc3ccccc3nc2c1	Mdm2 MdmX PPI 82 | Mdm2 MdmX conf inactive
COc1cc(NC(=O)c2cccc3c2C(=O)N(Cc2cccnc2)C3)cc(OC)c1OC	Mdm2 MdmX PPI 52 | Mdm2 MdmX conf 48 | Full FLuc ctr 95
COc1ccc(C2Nc3ccccc3C(=O)N2Cc2ccco2)cc1COc1ccc(NC(C)=O)cc1 (stereo not given)	none
COc1cc2c(=O)n(Cc3ccco3)c(=O)n(CC(=O)c3cccc(Br)c3)c2cc1OC	Mdm2 MdmX PPI 50 (no result: Granule exo inh, ABHD5-PLIN5 inh) | Mdm2 MdmX conf inactive
CC/C(=C(\c1ccc(O)cc1)c1ccc(OCCN(C)C)cc1)c1ccccc1	Mdm2 MdmX PPI 93 | Mdm2 MdmX conf inactive | Full FLuc ctr 61
CNC(=S)N1N=C(c2cccs2)CC1c1ccc(OC)cc1 (stereo not given)	none
CCOc1cc(CNCCO)cc(Br)c1OCc1ccccc1	none
COc1ccc(CCNC(=O)/C(=C/c2cccnc2)NC(=O)c2ccccc2)cc1	none
O=C(Nc1cccc(-c2csc(Nc3ccc(Cl)cc3)n2)c1)c1cc([N+](=O)[O-])cc(C(F)(F)F)c1	Mdm2 MdmX PPI 84.6 | Mdm2 MdmX conf inactive
CC1=CC(C)(C)N(C(=O)CSc2nnc(N)s2)c2ccccc21	none
CCOC(=O)c1c(CSC(=N)N)n(-c2ccc(Br)cc2)c2cc(Br)c(OC(C)=O)cc12	none (no result: UPR CHOP act, UPR XBP1 act, Mdm2 MdmX PPI)
N#CC1=C(N)Oc2c(ccc3cccnc23)C1c1ccccc1 (stereo not given)	Mdm2 MdmX PPI 75 | Mdm2 MdmX conf 58 | Full FLuc ctr 54
Cc1ccc(Cl)cc1NC1=C/C(=N\S(=O)(=O)c2cccs2)c2ccccc2C1=O	Mdm2 MdmX PPI 80.6 | Mdm2 MdmX conf 99.8 | Full FLuc ctr 52.3
CCc1ccccc1Nc1nc(N)nc(CSCC(=O)Nc2ccc(C)c(C)c2)n1	none
CCCCN(C)S(=O)(=O)c1ccc(C(=O)N(CCN(C)C)c2nc3ccc(C)cc3s2)cc1	none
COc1cccc(-c2nn(C)c3sc(C(=O)NCc4ccc(C)cc4)cc23)c1	none
c1ccc(-c2noc(-c3ccc4c(c3)OCO4)n2)nc1	Mdm2 MdmX PPI 83 | Mdm2 MdmX conf 86 | Full FLuc ctr inactive
c1ccc(-c2noc(-c3ccc4ccccc4c3)n2)nc1	Mdm2 MdmX PPI 80 | Mdm2 MdmX conf 83 | Full FLuc ctr inactive
CCCCN1CC(COCc2ccccc2)Oc2cccc(NCc3ccc(OC)cc3)c2S1(=O)=O (stereo not given)	none (no result: UPR CHOP act, UPR XBP1 act, Mdm2 MdmX PPI)
O=C(O)CSC1CC(=O)N(c2ccc(Cl)c(Cl)c2)C1=O (stereo not given)	none
COc1ccc2cc(CN(CC3CCCO3)C(=O)Nc3ccccc3OC)c(=O)[nH]c2c1 (stereo not given)	Mdm2 MdmX PPI 59 | Mdm2 MdmX conf 53 | Full FLuc ctr 63
CCN(CC)C(=O)CSC1=Nc2ccccc2C2=NC(c3ccccc3)C(=O)N12 (stereo not given)	none

Compound activity as filed in PubChem BioAssay.
